Measured values as given in ChEMBL document CHEMBL4428106, “Synthesis, biological evaluation and molecular docking study of N-arylbenzo[d]oxazol-2-amines as potential α-glucosidase inhibitors” (Bioorg Med Chem, 2016).
Blank lines part the entries; values can stand above or below the compound they belong to.

Columns and labels:
[1] = Inhibition of baker's yeast alpha-glucosidase using p-nitrophenyl-alpha D-glucopyranoside as substrate preincubated for 15 mins followed by substrate addition measured after 30 mins by spectrophotometric analysis; set-up: species or system Saccharomyces cerevisiae
Method in brief: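 Enzyme 0.1 U/mL preincubated with test compounds at various concentrations (DMSO, final 5% v/v) in 0.1 M phosphate buffer pH 6.8, 37 C, 15 min; 1.25 mM p-nitrophenyl α-D-glucopyranoside then added, 30 min at 37 C; absorbance read at 405 nm. DMSO-only control; triplicates. % inhibition = (1-∆Asample/∆Acontrol)*100; IC50 = concentration giving 50% inhibition.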

[2] = Non-competitive inhibition of baker's yeast alpha-glucosidase using p-nitrophenyl-alpha D-glucopyranoside as substrate preincubated for 15 mins followed by substrate addition measured after 30 mins by Lineweaver-Burk plot analysis; set-up: species or system Saccharomyces cerevisiae
Method in brief: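 Kinetics: inhibitor at 0, 10, 20, 30, 40 and 50 μM against p-nitrophenyl α-D-glucopyranoside at 0.25, 0.5, 1 and 2 mM. Inhibition type assigned from Lineweaver-Burk plots (changes in Vmax and Km); Ki estimated from replot of slope versus inhibitor concentration.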

Saccharomyces cerevisiae = test: Potency index, ratio of acarbose IC50 to compound IC50 for baker's yeast alpha-glucosidase

Structure (SMILES): CCOc1ccc(Nc2nc3ccccc3o2)cc1
IC50 [1]: > 200 µM

Structure (SMILES): Cc1ccc(Nc2nc3ccccc3o2)cc1
IC50 [1]: > 200 µM

Structure (SMILES): Cc1ccc(Nc2nc3ccccc3o2)c(C)c1
IC50 [1]: > 200 µM

Structure (SMILES): Cc1cccc(Nc2nc3ccccc3o2)c1
IC50 [1]: > 200 µM

Structure (SMILES): c1ccc(Nc2nc3ccccc3o2)cc1
IC50 [1]: > 200 µM

Structure (SMILES): Cc1ccccc1Nc1nc2ccccc2o1
IC50 [1]: > 200 µM

The next lines start with the values.

IC50 [1]: > 200 µM
Structure (SMILES): COc1ccc(Nc2nc3ccccc3o2)cc1

IC50 [1]: 65 µM
Structure (SMILES): CCOc1ccccc1Nc1nc2ccccc2o1

IC50 [1]: 68.4 µM
Structure (SMILES): Fc1ccc(Nc2nc3ccccc3o2)cc1

IC50 [1]: 120 µM
Structure (SMILES): FC(F)(F)c1cccc(Nc2nc3ccccc3o2)c1

IC50 [1]: 32.5 µM
Ki [2]: 31.3 µM
Ratio IC50 (Saccharomyces cerevisiae): 25
Structure (SMILES): c1ccc(Oc2ccc(Nc3nc4ccccc4o3)cc2)cc1

IC50 [1]: 80.4 µM
Structure (SMILES): Clc1ccc(Nc2nc3ccccc3o2)cc1

IC50 [1]: 44.4 µM
Structure (SMILES): Clc1ccc(Nc2nc3ccccc3o2)c(Cl)c1
